From publication PMC5909786 (Drug Design, Development and Therapy, 2018)

Assays:
[1] = In vivo tissue distribution; parameters: species or system Raji/VCR cell bearing BALB/c nude mice; conditions: 10 mg/kg of VCR intravenous
[2] = tested on: Raji cells; assay: In vitro cytotoxicity; format: cell-based, human; conditions: Raji cells versus Raji/VCR cells, MTT, 72 hours
[3] = tested on: Raji/VCR cell bearing BALB/c nude mice; assay: In vivo antitumor activity; conditions: 10 mg/kg of VCR intravenously twice a week for 3 weeks, n=6
[4] = Systemic toxicity; format: in vivo, BALB/c nude mice; conditions: tumor-bearing mice, after 3 weeks of administration
How it was run: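 BALB/c nude mice (4–6 weeks, 18–22 g) carried subcutaneous right-flank xenografts of vincristine-resistant Raji cells (5×10^7 cells in 100 μL PBS). Mice were randomised into groups of six and dosed intravenously twice a week for 3 weeks with PBS control or test formulations (10 mg/kg drug). Body weight was recorded as a systemic toxicity read-out.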

SMILES: CC[C@]1(O)C[C@H]2CN(CCc3c([nH]c4ccccc34)[C@@](C(=O)OC)(c3cc4c(cc3OC)N(C=O)[C@H]3[C@@](O)(C(=O)OC)[C@H](OC(C)=O)[C@]5(CC)C=CCN6CC[C@]43[C@@H]65)C2)C1 [Free VCR, vincristine]
- Drug distribution over time (in words) [1]: rapidly reached a high level during the first few hours and reduced over time
- In vitro cytotoxicity (in words) [2]: higher cytotoxicity in Raji cells than Raji/VCR cells
- Tumor volume / tumor growth (in words) [3]: not statistically different from the negative control
- Body weight (in words) [4]: reduction in body weight
